T cruzi HTS – inhibitors of intracellular Trypanosoma cruzi | actives 4.9% (n = 22,000) | AID 651903 | activity score (inhibition), % at 5.01 µM | intracellular Trypanosoma cruzi in host cells, plate reader; in the data active means activity score above about 55%;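 further: parasites and compound incubated about four days before reading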
INS-1E rescue – rescue of cytokine-induced death in INS-1E beta cells; protection from cytokine-induced ATP loss, % at 10 µM; actives 0.1% (n = 20,000); INS-1E cytokine-induced death, ATP luminescence, 48 h; normalised: neutral wells 0, positive control 100;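 active means mean replicate protection from cytokine-induced ATP loss at least 50% and at least 75% of replicates each reaching 50%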
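Assay system: INS-1E rat insulinoma cells. Amount: 8000 cells per well. Medium: phenol-red-free RPMI with 5% fetal bovine serum. Reagent: IL-1β, TNF-α and IFN-γ cytokine mix. Doses: one compound concentration, pin transfer. Schedule: 48 h co-treatment, 10 min post-lysis read. Detection: CellTiter-Glo luminescence measuring cellular ATP.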
A1 apoptosis 2 – compounds inhibiting A1, read as caspase activation | MEF A1-2A-BIM cells, caspase-Glo luminescence, 3 h; percent of clofoctol response, DMSO zero | caspase activation, % (test concentration not listed) | 24,000 tested, under 10 active; in the data active means caspase activation above about 5.9%
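Material: A1-2A-BIM-expressing MEF cells. Buffer or medium: RPMI-1640 plus 10% FBS. Incubation: cells settled overnight, compound exposure 3 h at 37 °C, 5% CO2. Signal: Caspase-Glo 3/7 luminescence, 1 h at room temperature.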
Large screens that a line does not name were inactive. Many of the other results were omitted from the sample, so hits are more common in it than they were.

C[C@H]1CN([C@@H](C)CO)C(=O)c2cc(NS(=O)(=O)c3ccc(Cl)cc3)ccc2O[C@H]1CN(C)Cc1ccc(Cl)c(Cl)c1	none (no result: T cruzi HTS, INS-1E rescue)
C[C@@H]1CN([C@H](C)CO)C(=O)c2cccc(NS(=O)(=O)c3ccc(F)cc3)c2O[C@H]1CN(C)Cc1ccc(C(=O)Nc2ccccc2N)cc1	none
Cc1noc(C)c1NC(=O)Nc1cccc2c1O[C@H](CN(C)C(=O)NC(C)C)[C@H](C)CN([C@@H](C)CO)C2=O	none
C[C@@H]1CN([C@@H](C)CO)C(=O)Cc2cc(NS(=O)(=O)c3ccc(F)cc3)ccc2O[C@@H]1CN(C)Cc1ccc(C(=O)Nc2ccccc2N)cc1	none
C[C@@H]1CN([C@H](C)CO)C(=O)Cc2cc(NS(=O)(=O)c3ccccc3)ccc2O[C@@H]1CN(C)Cc1ccc(C(=O)Nc2ccccc2N)cc1	T cruzi HTS 58
C[C@@H]1CCCCO[C@H](CN(C)C(=O)c2ccccc2)[C@@H](C)CN([C@@H](C)CO)C(=O)c2cc(NC(=O)Nc3ccc(C(F)(F)F)cc3)ccc2O1	none (no result: T cruzi HTS, INS-1E rescue)
Cc1noc(C)c1NC(=O)N(C)C[C@@H]1OCCCC[C@@H](C)Oc2ccc(NC(=O)Nc3ccc(F)cc3)cc2C(=O)N([C@H](C)CO)C[C@H]1C	none (no result: T cruzi HTS, INS-1E rescue)
C[C@H](CO)N1C[C@H](C)[C@H](CN(C)S(=O)(=O)c2cccc(F)c2)Oc2ncc(-c3cc4ccccc4o3)cc2C1=O	T cruzi HTS 64
C[C@@H]1CN([C@@H](C)CO)C(=O)c2cccc(NS(=O)(=O)c3ccc(Cl)cc3)c2O[C@H]1CN(C)Cc1ccc(C(=O)Nc2ccccc2N)cc1	T cruzi HTS 56
O=C(NO)c1cccc(C(=O)N/N=C/c2nccs2)c1	none
C[C@H]1CN([C@@H](C)CO)C(=O)Cc2cc(NC(=O)CCCCCC(=O)Nc3ccccc3N)ccc2O[C@H]1CN(C)Cc1ccccc1	none (no result: T cruzi HTS, INS-1E rescue)
COc1ccc(S(=O)(=O)N(C)C[C@H]2Oc3ccc(NC(=O)Nc4ccc(C(F)(F)F)cc4)cc3CC(=O)N([C@@H](C)CO)C[C@H]2C)cc1	T cruzi HTS 65
C[C@H](CO)N1C[C@H](C)[C@H](CN(C)S(=O)(=O)c2cn(C)cn2)OCCCC[C@H](C)Oc2ccc(NC(=O)c3ccccc3)cc2C1=O	none (no result: T cruzi HTS, INS-1E rescue)
C[C@@H]1CN([C@H](C)CO)C(=O)Cc2cc(NC(=O)Nc3ccc(C(F)(F)F)cc3)ccc2O[C@@H]1CN(C)S(=O)(=O)c1ccc(Cl)cc1	T cruzi HTS 58
O=C(O)CCCCCCC(=O)N/N=C/c1ccc(CO)o1	none
COc1ccc(S(=O)(=O)N(C)C[C@@H]2Oc3ncc(-c4cc5ccccc5o4)cc3C(=O)N([C@H](C)CO)C[C@@H]2C)cc1	none
Cc1cc(C(=O)Nc2cccc3c2O[C@H](CN(C)S(=O)(=O)c2ccc(F)cc2)[C@H](C)CN([C@H](C)CO)C3=O)n(C)n1	none
C[C@@H]1CCCCO[C@@H](CN(C)Cc2ccc(C(F)(F)F)cc2)[C@@H](C)CN([C@H](C)CO)C(=O)c2cc(NS(=O)(=O)c3ccc(F)cc3)ccc2O1	T cruzi HTS 64 (no result: A1 apoptosis 2)
C[C@H](CO)N1C[C@H](C)[C@H](CN(C)Cc2ccc(Oc3ccccc3)cc2)Oc2c(NC(=O)c3ccncc3)cccc2C1=O	T cruzi HTS 60
C[C@@H]1CN([C@@H](C)CO)C(=O)c2cc(NC(=O)CCC(F)(F)F)ccc2O[C@@H]1CN(C)C(=O)Nc1ccc(C(F)(F)F)cc1	none (no result: A1 apoptosis 2)
C[C@H](CO)N1C[C@H](C)[C@@H](CN(C)Cc2ccc(C(=O)Nc3ccccc3N)cc2)Oc2ccc(NS(=O)(=O)c3ccccc3)cc2CC1=O	none (no result: T cruzi HTS, INS-1E rescue)
C[C@H](CO)N1C[C@H](C)[C@H](CN(C)Cc2ccc(C(F)(F)F)cc2)Oc2ccc(NS(=O)(=O)c3ccccc3)cc2CC1=O	none (no result: A1 apoptosis 2)
C[C@H](CO)N1C[C@H](C)[C@H](CN(C)Cc2ccc(F)cc2)Oc2ncc(-c3cc4ccccc4o3)cc2C1=O	T cruzi HTS 78 (no result: INS-1E rescue)
C[C@H]1CN([C@@H](C)CO)C(=O)c2cccc(NS(=O)(=O)c3ccccc3)c2O[C@H]1CN(C)Cc1ccc(C(=O)Nc2ccccc2N)cc1	none
C[C@@H]1CN([C@H](C)CO)C(=O)Cc2cc(NC(=O)CCN3CCOCC3)ccc2O[C@H]1CN(C)S(C)(=O)=O	none
C[C@H](CO)N1C[C@H](C)[C@H](CN(C)C)Oc2ncc(-c3cc4ccccc4o3)cc2C1=O	T cruzi HTS 85 (no result: INS-1E rescue)
C[C@H](CO)N1C[C@H](C)[C@H](CN(C)C(=O)Nc2ccc(F)cc2)Oc2ccc(NC(=O)CCN3CCOCC3)cc2CC1=O	none
C[C@H](CO)N1C[C@H](C)[C@H](CN(C)Cc2ccccc2)Oc2ccc(NC(=O)Nc3ccc(C(F)(F)F)cc3)cc2CC1=O	T cruzi HTS 66 (no result: A1 apoptosis 2)
C[C@H](CO)N1C[C@H](C)[C@H](CN(C)Cc2ccccc2)Oc2ccc(NC(=O)Nc3ccc(F)cc3)cc2CC1=O	none
C[C@@H]1CN([C@@H](C)CO)C(=O)c2cccc(NC(=O)Nc3cccc4ccccc34)c2O[C@H]1CN(C)C(=O)Nc1ccccc1	none
COc1ccc(CN(C)C[C@H]2Oc3ccc(NC(=O)Cc4cn(C)c5ccccc45)cc3CC(=O)N([C@@H](C)CO)C[C@@H]2C)cc1	T cruzi HTS 61
CCCN(C)C[C@@H]1Oc2ncc(Br)cc2C(=O)N([C@H](C)CO)C[C@@H]1C	none (no result: INS-1E rescue)
C[C@H]1CN([C@@H](C)CO)C(=O)c2cc(NC(=O)Cc3cn(C)c4ccccc34)ccc2O[C@H]1CN(C)S(=O)(=O)c1ccc(Cl)cc1	T cruzi HTS 67
C[C@@H]1CCCCO[C@H](CN(C)S(=O)(=O)c2ccc(Cl)cc2)[C@H](C)CN([C@H](C)CO)C(=O)c2cc(NS(=O)(=O)c3ccc(Cl)cc3)ccc2O1	none (no result: T cruzi HTS, INS-1E rescue)
C[C@H](CO)N1C[C@H](C)[C@H](CN(C)C(=O)Nc2ccc(F)cc2)OCCCC[C@H](C)Oc2ccc(NC(=O)Nc3ccc(C(F)(F)F)cc3)cc2C1=O	none (no result: T cruzi HTS, INS-1E rescue)
C[C@@H]1CN([C@H](C)CO)C(=O)Cc2cc(N(C)C)ccc2O[C@@H]1CN(C)Cc1ccc(-c2ccccc2)cc1	none
C[C@H]1CN([C@@H](C)CO)C(=O)c2cccc(NC(=O)Nc3ccc(F)cc3)c2O[C@@H]1CN(C)Cc1ccc(C(=O)Nc2ccccc2N)cc1	T cruzi HTS 67
C[C@@H]1CCCCO[C@H](CN(C)CC2CCCCC2)[C@@H](C)CN([C@H](C)CO)C(=O)c2cc(NC(=O)Nc3cccc4ccccc34)ccc2O1	T cruzi HTS 64 (no result: A1 apoptosis 2)
C[C@@H]1CCCCO[C@@H](CN(C)CC2CCCCC2)[C@H](C)CN([C@@H](C)CO)C(=O)c2cc(NC(=O)Nc3cccc4ccccc34)ccc2O1	none (no result: T cruzi HTS, INS-1E rescue)
Cc1ccc(S(=O)(=O)Nc2ccc3c(c2)C(=O)N([C@@H](C)CO)C[C@H](C)[C@@H](CN(C)Cc2ccc(-c4ccccc4)cc2)O3)cc1	T cruzi HTS 78
C[C@@H]1CN([C@H](C)CO)C(=O)Cc2cc(NS(C)(=O)=O)ccc2O[C@H]1CN(C)C(=O)Nc1ccc(F)cc1	none
C[C@@H]1CN([C@H](C)CO)C(=O)c2cccc(NC(=O)c3ccncc3)c2O[C@H]1CN(C)Cc1ccc(C(=O)O)cc1	none
C[C@H](CO)N1C[C@H](C)[C@H](CN(C)CC2CCCCC2)Oc2c(NC(=O)CCCCCC(=O)Nc3ccccc3N)cccc2C1=O	none
C[C@@H]1CN([C@H](C)CO)C(=O)c2cccc(NC(=O)Nc3cccc4ccccc34)c2O[C@@H]1CN(C)Cc1ccc(C(F)(F)F)cc1	T cruzi HTS inconclusive (no result: A1 apoptosis 2)
C[C@@H]1CN([C@H](C)CO)C(=O)c2cc(NC(=O)Nc3ccc4c(c3)OCO4)ccc2O[C@H]1CN(C)C(=O)Nc1cccc2ccccc12	none (no result: A1 apoptosis 2)
O=C(NO)c1ccc(C(=O)N/N=C/c2ccc(B(O)O)cc2)cc1	none (no result: T cruzi HTS, INS-1E rescue)
